Active and inactive are the calls of the source. The calls are words filed in the database; no cut-off is given here.
What was measured:
[1] = system: A549; assay: Antiproliferative activity against human A549 cells assessed as change in phenotypic response up to 50 uM; assay type: functional, cell-based
[2] = target: Vascular endothelial growth factor receptor 2 (Homo sapiens) (UniProt P35968); assay: Inhibition of partial length human VEGFR2 expressed in mammalian system at 1 uM
Method in brief: (§1)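 Single-concentration screen across a panel of 97 kinases, with the test compound at 1 uM.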

[3] = target: Ephrin type-A receptor 2 (Homo sapiens) (UniProt P29317); assay: Inhibition of partial length human EPHA2 expressed in bacterial system at 1 uM
Method in brief: (§2)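 Single-point screen within a 97-kinase profiling panel, with the test compound at 1 µM.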

[4] = target: Bone morphogenetic protein receptor type-2 (Homo sapiens) (UniProt Q13873); assay: Inhibition of partial length human BMPR2 expressed in mammalian system at 1 uM; method in brief: as §2
[5] = target: Tyrosine-protein kinase receptor UFO (Homo sapiens) (UniProt P30530); assay: Inhibition of partial length human AXL expressed in bacterial system at 1 uM; method in brief: as §2
[6] = target: Cyclin-dependent kinase 7 (Homo sapiens) (UniProt P50613); assay: Inhibition of partial length human CDK7 expressed in mammalian system at 1 uM; method in brief: as §2
Cyclin-dependent kinase 7 (Homo sapiens), sequence (P50613 whole entry): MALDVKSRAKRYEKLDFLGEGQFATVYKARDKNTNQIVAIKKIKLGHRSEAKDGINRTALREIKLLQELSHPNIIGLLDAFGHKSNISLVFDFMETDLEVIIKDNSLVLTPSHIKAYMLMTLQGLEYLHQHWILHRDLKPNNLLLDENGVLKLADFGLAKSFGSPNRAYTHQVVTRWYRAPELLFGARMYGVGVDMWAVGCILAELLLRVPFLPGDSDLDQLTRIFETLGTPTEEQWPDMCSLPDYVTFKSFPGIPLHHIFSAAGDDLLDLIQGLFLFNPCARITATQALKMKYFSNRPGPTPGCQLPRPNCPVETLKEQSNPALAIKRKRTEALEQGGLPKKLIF

[7] = Cytotoxicity against human 293T cells assessed as change in phenotypic response measured after prolonged treatment; assay type: cell-based; settings: hek-293t
[8] = target: Serine/threonine-protein kinase pim-3 (Homo sapiens) (UniProt Q86V86); assay: Inhibition of partial length human PIM3 expressed in bacterial system at 1 uM; method in brief: as §1
[9] = target: cAMP-dependent protein kinase catalytic subunit alpha (Homo sapiens) (UniProt P17612); assay: Inhibition of partial length human PKACalpha expressed in bacterial system at 1 uM; method in brief: as §1
[10] = target: Macrophage colony-stimulating factor 1 receptor (Homo sapiens) (UniProt P07333); assay: Inhibition of partial length human CSF1R expressed in bacterial system at 1 uM; method in brief: as §2
[11] = target: Receptor-type tyrosine-protein kinase FLT3 (Homo sapiens) (UniProt P36888); assay: Inhibition of partial length human FLT3 expressed in bacterial system at 1 uM; method in brief: as §2
Receptor-type tyrosine-protein kinase FLT3 (Homo sapiens), sequence (P36888 whole entry): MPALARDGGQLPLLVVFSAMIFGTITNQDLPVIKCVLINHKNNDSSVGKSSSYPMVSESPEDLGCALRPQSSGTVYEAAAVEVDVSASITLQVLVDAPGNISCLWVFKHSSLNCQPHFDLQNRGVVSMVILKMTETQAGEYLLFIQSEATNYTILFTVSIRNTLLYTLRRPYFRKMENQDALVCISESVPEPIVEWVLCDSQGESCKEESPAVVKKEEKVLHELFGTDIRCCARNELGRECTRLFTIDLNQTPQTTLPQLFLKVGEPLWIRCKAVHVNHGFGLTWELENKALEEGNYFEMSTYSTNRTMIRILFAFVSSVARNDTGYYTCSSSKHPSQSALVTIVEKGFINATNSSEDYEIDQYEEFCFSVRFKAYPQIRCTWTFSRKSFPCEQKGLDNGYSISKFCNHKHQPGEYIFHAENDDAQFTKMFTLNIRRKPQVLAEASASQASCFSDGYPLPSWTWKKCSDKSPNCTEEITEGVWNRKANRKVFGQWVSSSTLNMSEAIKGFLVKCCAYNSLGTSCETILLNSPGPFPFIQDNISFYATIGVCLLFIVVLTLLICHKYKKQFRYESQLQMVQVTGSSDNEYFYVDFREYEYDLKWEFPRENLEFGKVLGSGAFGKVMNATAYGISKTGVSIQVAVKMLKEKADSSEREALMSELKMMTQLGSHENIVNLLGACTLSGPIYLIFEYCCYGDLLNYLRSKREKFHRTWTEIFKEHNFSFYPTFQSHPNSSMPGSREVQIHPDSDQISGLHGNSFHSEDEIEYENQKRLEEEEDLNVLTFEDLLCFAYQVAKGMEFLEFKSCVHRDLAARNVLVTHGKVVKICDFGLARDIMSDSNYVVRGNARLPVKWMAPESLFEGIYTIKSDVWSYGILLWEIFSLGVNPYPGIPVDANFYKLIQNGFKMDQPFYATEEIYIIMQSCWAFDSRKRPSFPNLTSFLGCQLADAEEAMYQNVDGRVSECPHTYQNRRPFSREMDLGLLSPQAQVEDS

[12] = target: Serine/threonine-protein kinase DCLK1 (Homo sapiens) (UniProt O15075); assay: Inhibition of partial length human DCAMKL1 expressed in mammalian system at 1 uM; method in brief: as §2
[13] = target: Serine/threonine-protein kinase PLK1 (Homo sapiens) (UniProt P53350); assay: Inhibition of partial length human PLK1 expressed in mammalian system at 1 uM; method in brief: as §1
Serine/threonine-protein kinase PLK1 (Homo sapiens), sequence (P53350 whole entry): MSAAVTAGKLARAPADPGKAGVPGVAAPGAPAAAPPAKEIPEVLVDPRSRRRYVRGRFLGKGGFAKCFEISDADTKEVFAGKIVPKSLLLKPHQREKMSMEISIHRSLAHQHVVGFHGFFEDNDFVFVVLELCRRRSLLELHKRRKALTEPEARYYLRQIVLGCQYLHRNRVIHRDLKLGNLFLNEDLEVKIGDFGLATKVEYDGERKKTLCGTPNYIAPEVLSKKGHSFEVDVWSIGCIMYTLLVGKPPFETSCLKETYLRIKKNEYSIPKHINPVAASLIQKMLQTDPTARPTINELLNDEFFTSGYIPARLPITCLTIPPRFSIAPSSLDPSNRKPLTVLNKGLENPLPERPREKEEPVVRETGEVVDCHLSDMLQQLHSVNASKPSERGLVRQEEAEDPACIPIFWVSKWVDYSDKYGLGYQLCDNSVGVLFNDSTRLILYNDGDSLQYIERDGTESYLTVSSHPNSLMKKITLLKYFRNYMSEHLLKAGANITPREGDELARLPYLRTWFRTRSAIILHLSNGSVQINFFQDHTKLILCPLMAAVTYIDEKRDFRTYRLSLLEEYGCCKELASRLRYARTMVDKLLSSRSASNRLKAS

[14] = Cytotoxicity against human WI38 cells assessed as change in phenotypic response measured after prolonged treatment; assay type: cell-based; settings: wi-38
[15] = system: NCI-H358; assay: Antiproliferative activity against human NCI-H358 cells assessed as change in phenotypic response measured after prolonged treatment; assay type: functional, cell-based
[16] = system: Mast/stem cell growth factor receptor Kit (Homo sapiens), P10721 [V559D,T670I]; assay: Inhibition of partial length human KIT V559D/T670I double mutant expressed in bacterial system at 1 uM
Method in brief: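 Single-concentration screen at 1 µM test concentration, run as part of a commercial binding/activity profiling panel covering 97 kinases.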

[17] = target: TGF-beta receptor type-1 (Homo sapiens) (UniProt P36897); assay: Inhibition of partial length human TGFBR1 expressed in bacterial system at 1 uM; method in brief: as §1
TGF-beta receptor type-1 (Homo sapiens), sequence (P36897 whole entry): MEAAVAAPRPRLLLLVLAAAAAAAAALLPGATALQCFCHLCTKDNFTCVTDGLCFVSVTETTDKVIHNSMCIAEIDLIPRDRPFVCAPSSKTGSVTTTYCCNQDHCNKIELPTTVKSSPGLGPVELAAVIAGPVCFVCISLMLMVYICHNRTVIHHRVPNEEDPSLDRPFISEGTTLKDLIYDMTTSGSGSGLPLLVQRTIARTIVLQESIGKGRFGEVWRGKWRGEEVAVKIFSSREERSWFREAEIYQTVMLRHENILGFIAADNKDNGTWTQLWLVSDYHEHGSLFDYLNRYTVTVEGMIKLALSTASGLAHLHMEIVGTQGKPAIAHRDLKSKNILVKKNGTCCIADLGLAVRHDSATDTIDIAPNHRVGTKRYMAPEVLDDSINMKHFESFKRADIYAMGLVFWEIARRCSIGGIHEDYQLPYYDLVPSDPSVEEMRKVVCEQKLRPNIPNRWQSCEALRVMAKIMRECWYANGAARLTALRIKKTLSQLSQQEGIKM

[18] = target: Tyrosine-protein kinase ZAP-70 (Homo sapiens) (UniProt P43403); assay: Inhibition of partial length human ZAP70 expressed in mammalian system at 1 uM; method in brief: as §1
[19] = target: Mitogen-activated protein kinase 10 (Homo sapiens) (UniProt P53779); assay: Inhibition of partial length human JNK3 expressed in mammalian system at 1 uM; method in brief: as §2
[20] = target: Proto-oncogene tyrosine-protein kinase Src (Homo sapiens) (UniProt P12931); assay: Inhibition of partial length human SRC expressed in bacterial system at 1 uM; method in brief: as §1
[21] = system: HMEC; assay: Cytotoxicity against human HMEC cells assessed as change in phenotypic response up to 50 uM; assay type: cell-based
[22] = Half life in rat plasma; assay type: ADME, cell-free
Method in brief: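 Plasma stability was measured in human and rat plasma, with half-life reported in hours.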

[23] = Cytotoxicity against human 293T cells assessed as change in phenotypic response up to 50 uM; assay type: cell-based; settings: hek-293t
[24] = Cytotoxicity against human WI38 cells assessed as change in phenotypic response up to 50 uM; assay type: cell-based; settings: wi-38
[25] = system: A549; assay: Antiproliferative activity against human A549 cells assessed as change in phenotypic response measured after prolonged treatment; assay type: functional, cell-based
[26] = target: Serine/threonine-protein kinase Chk1 (Homo sapiens) (UniProt O14757); assay: Inhibition of partial length human CHEK1 expressed in bacterial system at 1 uM; method in brief: as §2
Serine/threonine-protein kinase Chk1 (Homo sapiens), sequence (O14757 whole entry): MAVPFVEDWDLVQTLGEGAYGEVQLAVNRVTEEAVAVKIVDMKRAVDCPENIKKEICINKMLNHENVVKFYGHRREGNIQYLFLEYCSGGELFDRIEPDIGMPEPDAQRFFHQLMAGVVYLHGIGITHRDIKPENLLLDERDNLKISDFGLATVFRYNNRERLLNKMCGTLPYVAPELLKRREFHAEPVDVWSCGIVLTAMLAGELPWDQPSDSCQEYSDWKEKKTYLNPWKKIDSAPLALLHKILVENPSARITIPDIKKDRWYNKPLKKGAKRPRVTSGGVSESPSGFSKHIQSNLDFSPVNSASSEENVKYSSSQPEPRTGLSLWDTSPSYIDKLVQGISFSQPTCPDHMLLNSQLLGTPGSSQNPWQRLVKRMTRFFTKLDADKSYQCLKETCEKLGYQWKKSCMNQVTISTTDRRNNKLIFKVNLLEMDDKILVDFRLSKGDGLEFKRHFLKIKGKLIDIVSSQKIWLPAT

[27] = target: Inhibitor of nuclear factor kappa-B kinase subunit alpha (Homo sapiens) (UniProt O15111); assay: Inhibition of partial length human IKKalpha expressed in mammalian system at 1 uM; method in brief: as §2
[28] = target: Cyclin-dependent kinase 2 (Homo sapiens) (UniProt P24941); assay: Inhibition of partial length human CDK2 expressed in bacterial system at 1 uM; method in brief: as §2
[29] = target: Fibroblast growth factor receptor 3 (Homo sapiens) (UniProt P22607); assay: Inhibition of partial length human FGFR3 expressed in bacterial system at 1 uM; method in brief: as §2
[30] = target: Aurora kinase A (Homo sapiens) (UniProt O14965); assay: Inhibition of partial length human Aurora A expressed in mammalian system at 1 uM; method in brief: as §2
Aurora kinase A (Homo sapiens), sequence (O14965 whole entry): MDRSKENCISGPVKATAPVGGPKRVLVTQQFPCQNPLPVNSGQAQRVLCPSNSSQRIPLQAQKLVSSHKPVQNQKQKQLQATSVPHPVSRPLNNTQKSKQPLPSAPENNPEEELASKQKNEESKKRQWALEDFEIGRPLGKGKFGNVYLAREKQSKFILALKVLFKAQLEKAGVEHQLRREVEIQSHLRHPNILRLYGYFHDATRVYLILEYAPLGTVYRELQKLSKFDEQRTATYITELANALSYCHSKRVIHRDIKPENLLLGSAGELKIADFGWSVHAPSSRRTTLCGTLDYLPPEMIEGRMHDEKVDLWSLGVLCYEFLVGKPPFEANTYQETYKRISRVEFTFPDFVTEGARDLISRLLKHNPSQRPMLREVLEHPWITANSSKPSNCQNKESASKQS

[31] = target: Platelet-derived growth factor receptor alpha (Homo sapiens) (UniProt P16234); assay: Inhibition of partial length human PDGFRalpha expressed in mammalian system at 1 uM; method in brief: as §1
[32] = system: SAOS-2; assay: Antiproliferative activity against human Saos2 cells assessed as change in phenotypic response measured after prolonged treatment; assay type: functional, cell-based
[33] = target: Atypical kinase COQ8A, mitochondrial (Homo sapiens) (UniProt Q8NI60); assay: Inhibition of partial length human ADCK3 expressed in bacterial system at 1 uM; method in brief: as §2
[34] = target: Focal adhesion kinase 1 (Homo sapiens) (UniProt Q05397); assay: Inhibition of partial length human FAK expressed in bacterial system at 1 uM; method in brief: as §2
[35] = target: Tyrosine-protein kinase ABL1 (Homo sapiens) (UniProt P00519); assay: Inhibition of partial length human ABL1 expressed in mammalian system at 1 uM; method in brief: as §2
[36] = target: Serine/threonine-protein kinase RIO2 (Homo sapiens) (UniProt Q9BVS4); assay: Inhibition of partial length human RIOK2 expressed in mammalian system at 1 uM; method in brief: as §1
[37] = target: Dual specificity tyrosine-phosphorylation-regulated kinase 1B (Homo sapiens) (UniProt Q9Y463); assay: Inhibition of partial length human DYRK1B expressed in bacterial system at 1 uM; method in brief: as §2
[38] = system: BJ; assay: Cytotoxicity against human BJ cells assessed as change in phenotypic response measured after prolonged treatment; assay type: cell-based
[39] = target: Serine/threonine-protein kinase pim-1 (Homo sapiens) (UniProt P11309); assay: Inhibition of partial length human PIM1 expressed in bacterial system at 1 uM; method in brief: as §1
Serine/threonine-protein kinase pim-1 (Homo sapiens), sequence (P11309 whole entry, looked up): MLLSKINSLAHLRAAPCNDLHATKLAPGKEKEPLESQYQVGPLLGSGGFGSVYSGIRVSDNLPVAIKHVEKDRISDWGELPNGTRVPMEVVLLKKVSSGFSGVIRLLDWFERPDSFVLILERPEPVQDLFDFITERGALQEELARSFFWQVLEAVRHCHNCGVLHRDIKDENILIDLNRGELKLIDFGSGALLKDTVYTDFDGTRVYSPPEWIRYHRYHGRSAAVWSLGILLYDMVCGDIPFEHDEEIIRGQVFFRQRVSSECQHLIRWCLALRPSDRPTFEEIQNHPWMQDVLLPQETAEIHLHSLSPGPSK

[40] = target: Rho-associated protein kinase 2 (Homo sapiens) (UniProt O75116); assay: Inhibition of partial length human ROCK2 expressed in mammalian system at 1 uM; method in brief: as §1
Rho-associated protein kinase 2 (Homo sapiens), sequence (O75116 whole entry, looked up): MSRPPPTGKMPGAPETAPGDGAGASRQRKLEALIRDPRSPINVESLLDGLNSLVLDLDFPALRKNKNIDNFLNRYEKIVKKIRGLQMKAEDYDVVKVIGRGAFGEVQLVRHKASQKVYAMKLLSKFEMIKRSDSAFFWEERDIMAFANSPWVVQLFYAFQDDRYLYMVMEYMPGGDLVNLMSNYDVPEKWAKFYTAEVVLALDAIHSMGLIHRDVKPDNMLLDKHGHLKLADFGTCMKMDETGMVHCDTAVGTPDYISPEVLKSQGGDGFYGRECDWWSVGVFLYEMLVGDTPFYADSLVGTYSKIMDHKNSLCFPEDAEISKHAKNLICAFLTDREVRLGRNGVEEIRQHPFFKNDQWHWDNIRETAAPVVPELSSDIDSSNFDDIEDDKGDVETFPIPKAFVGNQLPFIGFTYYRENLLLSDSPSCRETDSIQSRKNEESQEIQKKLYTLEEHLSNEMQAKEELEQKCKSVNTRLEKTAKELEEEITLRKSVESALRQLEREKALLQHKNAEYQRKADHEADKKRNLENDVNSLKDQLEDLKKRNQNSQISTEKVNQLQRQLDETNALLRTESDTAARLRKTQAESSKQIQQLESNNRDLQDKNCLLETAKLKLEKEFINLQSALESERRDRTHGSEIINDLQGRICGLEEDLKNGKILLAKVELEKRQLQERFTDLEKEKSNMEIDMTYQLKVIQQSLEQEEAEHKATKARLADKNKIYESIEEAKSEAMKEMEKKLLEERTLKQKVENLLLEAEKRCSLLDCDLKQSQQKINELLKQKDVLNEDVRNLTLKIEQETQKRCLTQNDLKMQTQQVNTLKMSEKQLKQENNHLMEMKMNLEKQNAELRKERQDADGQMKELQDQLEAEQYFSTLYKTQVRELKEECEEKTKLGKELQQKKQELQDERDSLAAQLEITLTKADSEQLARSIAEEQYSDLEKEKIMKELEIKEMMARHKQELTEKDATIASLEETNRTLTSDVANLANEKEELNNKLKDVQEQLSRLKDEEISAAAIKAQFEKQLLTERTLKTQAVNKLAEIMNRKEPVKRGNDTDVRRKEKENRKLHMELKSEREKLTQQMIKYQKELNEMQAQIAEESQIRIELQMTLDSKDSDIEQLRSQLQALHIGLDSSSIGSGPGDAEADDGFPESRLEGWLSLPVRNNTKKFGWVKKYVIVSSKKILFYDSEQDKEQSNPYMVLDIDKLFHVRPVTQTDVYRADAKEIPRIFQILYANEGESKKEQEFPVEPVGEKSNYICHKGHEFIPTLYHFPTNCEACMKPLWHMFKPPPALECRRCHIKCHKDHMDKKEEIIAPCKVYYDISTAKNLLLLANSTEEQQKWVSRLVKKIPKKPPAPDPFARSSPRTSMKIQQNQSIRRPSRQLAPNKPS

[41] = target: Serine/threonine-protein kinase STK11 (Homo sapiens) (UniProt Q15831); assay: Inhibition of partial length human LKB1 expressed in bacterial system at 1 uM; method in brief: as §2

For `Cc1cnc(N)nc1OCC(C)(C)CO`, which Activity [1] is on record?
The Activity was “inactive”.

What about the inhibition [2] of the same compound?
Its inhibition is “inactive”.

And the inhibition [3]?
Its inhibition is “inactive”.

What about the inhibition [4] of the same compound?
Its inhibition is “inactive”.

And the inhibition [5]?
The inhibition was “inactive”.

What about the inhibition [6] of the same compound?
The inhibition was “inactive”.

What about the Activity [7] of the same compound?
The Activity was “Non-toxic”.

And the inhibition [8]?
Its inhibition is “inactive”.

And the inhibition [9]?
Its inhibition is “inactive”.

What about the inhibition [10] of the same compound?
The inhibition was “inactive”.

And the inhibition [11]?
Its inhibition is “inactive”.

And the inhibition [12]?
Its inhibition is “inactive”.

And the inhibition [13]?
The inhibition was “inactive”.

What about the Activity [14] of the same compound?
Its Activity is “Non-toxic”.

And the Activity [15]?
The Activity was “inactive”.

What about the inhibition [16] of the same compound?
Its inhibition is “inactive”.

And the inhibition [17]?
Its inhibition is “inactive”.

And the inhibition [18]?
The inhibition was “inactive”.

What about the inhibition [19] of the same compound?
The inhibition was “inactive”.

And the inhibition [20]?
The inhibition was “inactive”.

And the Activity [21]?
The Activity was “Non-toxic”.

What about the half-life [22] of the same compound?
Its half-life is 86 h.

What about the Activity [23] of the same compound?
The Activity was “Non-toxic”.

What about the Activity [24] of the same compound?
Its Activity is “Non-toxic”.

And the Activity [25]?
Its Activity is “inactive”.

What about the inhibition [26] of the same compound?
The inhibition was “inactive”.

What about the inhibition [27] of the same compound?
Its inhibition is “inactive”.

What about the inhibition [28] of the same compound?
The inhibition was “inactive”.

And the inhibition [29]?
Its inhibition is “inactive”.

And the inhibition [30]?
Its inhibition is “inactive”.

What about the inhibition [31] of the same compound?
The inhibition was “inactive”.

What about the Activity [32] of the same compound?
The Activity was “inactive”.

What about the inhibition [33] of the same compound?
Its inhibition is “inactive”.

And the inhibition [34]?
Its inhibition is “inactive”.

What about the inhibition [35] of the same compound?
The inhibition was “inactive”.

And the inhibition [36]?
Its inhibition is “inactive”.

And the inhibition [37]?
The inhibition was “inactive”.

And the Activity [38]?
The Activity was “Non-toxic”.

And the inhibition [39]?
The inhibition was “inactive”.

And the inhibition [40]?
The inhibition was “inactive”.

What about the inhibition [41] of the same compound?
The inhibition was “inactive”.
